pIC50: −log10 of the molar value.
Assays:
[1] = Selectivity ratio of IC50 for HEK293 cells to IC50 for human MCF7 cells; type: ADME, cell-based; details: HEK293 cells versus MCF7 cells, read-out: Ratio IC50
[2] = Selectivity ratio of IC50 for HEK293 cells to IC50 for human HT-29 cells; type: ADME, cell-based; details: HEK293 cells versus HT-29 cells, read-out: Ratio IC50
[3] = tested on: HT-29; assay: Antiangiogenic activity in human HT-29 cells assessed as inhibition of VEGF production at < IC50 after 72 hrs by ELISA relative to control; values are per cent of control
[4] = tested on: HT-29; assay: Cytotoxicity against human HT-29 cells assessed as growth inhibition after 3 days by MTT assay; type: functional, cell-based; details: HT-29, 72 h
Method in brief: (§1)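 5 × 10³ cells per well (HT-29, MCF-7 or HEK-293) exposed for 3 days at 37 °C, 5% CO2, humidified. MTT (5 mg/ml in PBS) added for a further 4 h at 37 °C. Formazan dissolved in 0.04 N HCl/2-propanol and read at 550 nm. Run in triplicate. IC50 taken as the concentration giving 50% growth inhibition.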

[5] = tested on: MCF7; assay: Cytotoxicity against human MCF7 cells assessed as growth inhibition after 3 days by MTT assay; type: functional, cell-based; details: MCF7, 72 h; method in brief: as §1
[6] = tested on: HEK293; assay: Cytotoxicity against HEK293 cells assessed as growth inhibition after 3 days by MTT assay; type: cell-based; details: Homo sapiens, HEK293, 72 h; method in brief: as §1
[7] = tested on: HT-29; assay: Inhibition of TERT mRNA expression in human HT-29 cells after 48 hrs by RT-PCR analysis relative to control; type: functional
Method in brief: (§2)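 HT-29 cells grown to 70–80% confluence and serum-starved 24 h, then treated in DMSO for 48 h. Total RNA extracted, converted to cDNA and PCR-amplified with gene-specific primers. PCR cycles were VEGF 94 °C 30 s/58 °C 1 min/72 °C 1 min 50 s; hTERT 94 °C 1 min/57 °C 1 min/72 °C 1 min 30 s; c-Myc as VEGF. Agarose gel bands quantified by densitometry and normalized to β-actin. DMSO control set to 100%. At least three measurements per case, mean ± SEM, one-sample t-test.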

[8] = tested on: HT-29; assay: Inhibition of c-myc mRNA expression in human HT-29 cells after 48 hrs by RT-PCR analysis relative to control; type: functional; method in brief: as §2
[9] = tested on: HT-29; assay: Antiangiogenic activity in human HT-29 cells assessed as inhibition of VEGF mRNA expression at < IC50 after 48 hrs by RT-PCR analysis relative to control; values are per cent of control

SMILES: COc1ccc(/C=C/CCCOc2cc(/C=C\c3cc(OC)c(OC)c(OC)c3)ccc2OC)cc1
- selectivity ratio [1]: 5.5
- selectivity ratio [2]: 1.9
- level, % of control [3]: 50%
- pIC50 [4]: 4.33
- pIC50 [5]: 4.80
- pIC50 [6]: 4.06

SMILES: C=CCOc1cc(/C=C\c2cc(OC)c(OC)c(OC)c2)ccc1OC
- selectivity ratio [1]: 3.6
- selectivity ratio [2]: 1.5
- level, % of control [3]: 51%
- pIC50 [4]: 4.54
- pIC50 [5]: 4.92
- pIC50 [6]: 4.36

SMILES: C/C=C/COc1cc(/C=C\c2cc(OC)c(OC)c(OC)c2)ccc1OC
- selectivity ratio [1]: 25
- selectivity ratio [2]: 0.8
- inhibition (INH) [7]: 96%
- level, % of control [3]: 44%
- inhibition (INH) [8]: 92%
- level, % of control [9]: 69%
- pIC50 [4]: 3.79
- pIC50 [5]: 5.27
- pIC50 [6]: 3.87

SMILES: COc1ccc(/C=C\c2cc(OC)c(OC)c(OC)c2)cc1OCc1ccccc1
- selectivity ratio [1]: 0.3
- selectivity ratio [2]: 0.4
- level, % of control [3]: 79%
- pIC50 [4]: 4.41
- pIC50 [5]: 4.23
- pIC50 [6]: 4.82

SMILES: COc1ccc(COc2cc(/C=C\c3cc(OC)c(OC)c(OC)c3)ccc2OC)cc1
- selectivity ratio [1]: 1.3
- selectivity ratio [2]: 1.4
- level, % of control [3]: 57%
- pIC50 [4]: 4.33
- pIC50 [5]: 4.32
- pIC50 [6]: 4.19

SMILES: COc1ccc(/C=C\c2cc(OC)c(OC)c(OC)c2)cc1OCc1ccc(Br)cc1
- selectivity ratio [1]: 1.6
- selectivity ratio [2]: 0.4
- level, % of control [3]: 99%
- pIC50 [4]: 3.97
- pIC50 [5]: 4.54
- pIC50 [6]: 4.35

SMILES: COc1ccccc1/C=C/CCCOc1cc(/C=C\c2cc(OC)c(OC)c(OC)c2)ccc1OC
- selectivity ratio [1]: > 19
- selectivity ratio [2]: > 4.6
- level, % of control [3]: 52%
- pIC50 [4]: 4.07
- pIC50 [5]: 4.68
- pIC50 [6]: < 3.40

SMILES: COc1cccc(/C=C/CCCOc2cc(/C=C\c3cc(OC)c(OC)c(OC)c3)ccc2OC)c1
- selectivity ratio [1]: 1
- selectivity ratio [2]: 1.6
- inhibition (INH) [7]: 63%
- level, % of control [3]: 38%
- inhibition (INH) [8]: 60%
- level, % of control [9]: 97%
- pIC50 [4]: 4.60
- pIC50 [5]: 4.39
- pIC50 [6]: 4.41

SMILES: COCOc1ccccc1/C=C/CCCOc1cc(/C=C\c2cc(OC)c(OC)c(OC)c2)ccc1OC
- selectivity ratio [1]: 24.1
- selectivity ratio [2]: 11
- inhibition (INH) [7]: 76%
- level, % of control [3]: 42%
- inhibition (INH) [8]: 75%
- level, % of control [9]: 80%
- pIC50 [4]: 5.02
- pIC50 [5]: 5.36
- pIC50 [6]: 3.97

SMILES: COCOc1cccc(/C=C/CCCOc2cc(/C=C\c3cc(OC)c(OC)c(OC)c3)ccc2OC)c1
- selectivity ratio [1]: 3.7
- selectivity ratio [2]: 0.5
- inhibition (INH) [7]: 79%
- level, % of control [3]: 51%
- inhibition (INH) [8]: 72%
- level, % of control [9]: 90%
- pIC50 [4]: 4.23
- pIC50 [5]: 5.10
- pIC50 [6]: 4.52

SMILES: COCOc1ccc(/C=C/CCCOc2cc(/C=C\c3cc(OC)c(OC)c(OC)c3)ccc2OC)cc1
- selectivity ratio [1]: 0.6
- selectivity ratio [2]: 3.6
- inhibition (INH) [7]: 60%
- level, % of control [3]: 51%
- inhibition (INH) [8]: 58%
- level, % of control [9]: 66%
- pIC50 [4]: 5.15
- pIC50 [5]: 4.38
- pIC50 [6]: 4.60

SMILES: COc1ccc(/C=C\c2cc(OC)c(OC)c(OC)c2)cc1OCCC/C=C/c1ccc(F)cc1
- selectivity ratio [1]: 7.2
- selectivity ratio [2]: 1.2
- level, % of control [3]: 57%
- pIC50 [4]: 4.01
- pIC50 [5]: 4.80
- pIC50 [6]: 3.94

SMILES: COc1ccc(/C=C\c2cc(OC)c(OC)c(OC)c2)cc1OCCC/C=C/c1ccc(Cl)cc1
- selectivity ratio [1]: 2.8
- selectivity ratio [2]: 6.2
- level, % of control [3]: 60%
- pIC50 [4]: 4.74
- pIC50 [5]: 4.40
- pIC50 [6]: 3.95

SMILES: COc1ccc(/C=C\c2cc(OC)c(OC)c(OC)c2)cc1OCCC/C=C/c1ccc(Br)cc1
- selectivity ratio [1]: 1.5
- selectivity ratio [2]: 5
- inhibition (INH) [7]: 39%
- level, % of control [3]: 48%
- inhibition (INH) [8]: 35%
- level, % of control [9]: 73%
- pIC50 [4]: 4.96
- pIC50 [5]: 4.43
- pIC50 [6]: 4.26

SMILES: COc1ccc(/C=C\c2cc(OC)c(OC)c(OC)c2)cc1O [COMBRETASTATIN A4]
- selectivity ratio [1]: 25
- selectivity ratio [2]: 5.9
- inhibition (INH) [7]: 74%
- level, % of control [3]: 47%
- inhibition (INH) [8]: 99%
- level, % of control [9]: 91%
- pIC50 [4]: 5.38
- pIC50 [5]: 6.00
- pIC50 [6]: 4.60
